The record followed here is paper PMC8861878 (The Journal of pharmacy and pharmacology, 2020).

The target of one data set is T1, UGT1A9 (Homo sapiens, UniProt O60656).
T1 sequence (O60656 26-530): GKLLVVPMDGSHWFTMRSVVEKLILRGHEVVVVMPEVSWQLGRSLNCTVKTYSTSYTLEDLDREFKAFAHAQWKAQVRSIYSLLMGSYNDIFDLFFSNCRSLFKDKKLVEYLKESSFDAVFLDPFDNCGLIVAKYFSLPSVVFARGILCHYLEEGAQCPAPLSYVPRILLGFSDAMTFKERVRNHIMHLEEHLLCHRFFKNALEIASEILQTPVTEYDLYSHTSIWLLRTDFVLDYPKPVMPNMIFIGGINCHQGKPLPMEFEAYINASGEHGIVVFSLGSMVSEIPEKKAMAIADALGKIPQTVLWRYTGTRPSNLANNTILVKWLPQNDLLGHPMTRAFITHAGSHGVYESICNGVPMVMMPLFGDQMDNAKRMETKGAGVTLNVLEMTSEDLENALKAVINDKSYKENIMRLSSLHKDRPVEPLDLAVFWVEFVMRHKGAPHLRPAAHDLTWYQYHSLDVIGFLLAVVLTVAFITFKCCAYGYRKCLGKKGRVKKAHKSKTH
In words: Inhibition of UGT1A9. The format is in vitro ADME.

Another data set deals with T2, UGT2B7 (Homo sapiens, UniProt P16662).
T2 sequence (P16662 24-529): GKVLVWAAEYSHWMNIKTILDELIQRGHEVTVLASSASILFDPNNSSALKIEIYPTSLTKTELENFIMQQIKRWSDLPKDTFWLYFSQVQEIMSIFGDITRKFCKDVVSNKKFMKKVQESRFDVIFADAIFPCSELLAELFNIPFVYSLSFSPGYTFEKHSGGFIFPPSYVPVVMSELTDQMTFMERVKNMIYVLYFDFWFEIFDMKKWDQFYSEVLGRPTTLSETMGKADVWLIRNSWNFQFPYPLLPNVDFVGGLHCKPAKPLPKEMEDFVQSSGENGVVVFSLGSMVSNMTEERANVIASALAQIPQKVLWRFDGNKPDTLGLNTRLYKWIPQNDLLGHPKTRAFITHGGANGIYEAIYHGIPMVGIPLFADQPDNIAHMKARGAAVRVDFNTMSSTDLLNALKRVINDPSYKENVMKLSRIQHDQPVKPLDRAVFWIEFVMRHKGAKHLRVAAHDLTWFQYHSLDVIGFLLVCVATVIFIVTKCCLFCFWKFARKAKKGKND
Description: Inhibition of UGT2B7. The format is in vitro ADME.

Data set [1] in a line: Glucuronidation of isobavachin by pooled HLM, enzyme kinetics. The format is in vitro ADME, human.
The target of the next data set is T3, UGT2B4 (Homo sapiens, UniProt P06133).
T3 sequence (P06133 24-528): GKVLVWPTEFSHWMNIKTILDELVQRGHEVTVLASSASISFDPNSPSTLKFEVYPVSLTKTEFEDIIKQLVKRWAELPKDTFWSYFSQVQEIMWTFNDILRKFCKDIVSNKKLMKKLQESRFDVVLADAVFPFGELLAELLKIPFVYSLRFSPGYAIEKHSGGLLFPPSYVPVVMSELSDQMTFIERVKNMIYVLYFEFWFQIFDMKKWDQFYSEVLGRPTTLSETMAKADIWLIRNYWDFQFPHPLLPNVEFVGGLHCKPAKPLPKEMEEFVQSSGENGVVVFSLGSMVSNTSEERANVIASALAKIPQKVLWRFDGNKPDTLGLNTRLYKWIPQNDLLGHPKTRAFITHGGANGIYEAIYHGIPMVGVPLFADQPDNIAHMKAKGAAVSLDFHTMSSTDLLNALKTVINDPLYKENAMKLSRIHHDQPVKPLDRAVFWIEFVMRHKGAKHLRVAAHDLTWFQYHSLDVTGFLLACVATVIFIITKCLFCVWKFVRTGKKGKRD
In words: Glucuronidation of isobavachin by recombinant UGT2B4, enzyme kinetics. Format: in vitro ADME. The following applies: formation of G1; Michaelis–Menten model.

In a further data set the target is T4, CYP1A2 (Homo sapiens, UniProt P05177).
T4 sequence (P05177 1-516): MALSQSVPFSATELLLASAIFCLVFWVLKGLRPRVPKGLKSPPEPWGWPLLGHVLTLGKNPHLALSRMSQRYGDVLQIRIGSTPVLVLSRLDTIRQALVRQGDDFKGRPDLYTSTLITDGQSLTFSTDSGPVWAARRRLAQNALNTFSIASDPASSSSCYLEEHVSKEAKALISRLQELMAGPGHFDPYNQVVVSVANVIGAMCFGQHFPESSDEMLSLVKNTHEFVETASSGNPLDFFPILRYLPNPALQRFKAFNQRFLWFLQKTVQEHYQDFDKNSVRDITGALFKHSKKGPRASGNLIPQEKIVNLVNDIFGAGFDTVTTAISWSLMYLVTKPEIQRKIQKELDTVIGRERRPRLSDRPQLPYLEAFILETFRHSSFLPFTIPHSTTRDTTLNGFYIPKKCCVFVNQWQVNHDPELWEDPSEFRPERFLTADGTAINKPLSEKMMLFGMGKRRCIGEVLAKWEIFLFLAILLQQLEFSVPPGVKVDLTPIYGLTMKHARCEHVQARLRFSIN
In words: Inhibition of CYP1A2. Format: in vitro ADME. The following applies: isobavachin 1, 10, 100 μM; substrate phenacetin (100 μM). A digest of the protocol: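 Recombinant human CYPs (CYP1A2 and 3A4 at 0.05 mg/ml; CYP2C8 and 2E1 at 0.1 mg/ml) with probe substrate in Tris-HCl 50 mM pH 7.4, MgCl2 5 mM and NADPH 1 mM at 37 °C for 60 min. Run without (control) or with test compound at 1, 10 or 100 μM. Acetonitrile stop; metabolite by UHPLC-TQD-MS; activity versus control, triplicate.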

The mark [2] stands for this setting: based on the smallest AIC and SC values.

What is called IC50 is the point on the concentration scale where inhibition reaches its midpoint. Read a high IC50 as weaker potency. By Ki is commonly meant a measure of affinity in units of concentration, obtained from inhibition or displacement. Lower therefore signals a stronger hold on the target. `CC(C)=CCc1c(O)ccc2c1O[C@H](c1ccc(O)cc1)CC2=O` [isobavachin]: the IC50 against UGT1A9 came out at 1210 ± 300 nM; against UGT2B7, 90 ± 10 nM. Further, the residual activities at UGT1A9 (10 μM isobavachin) was 16.51 % of the negative control; at UGT2B7 (10 μM isobavachin), 19.32 % of the negative control. For the same compound, the Ki on UGT1A9 (substrate propofol, competitive model (not selected)) stood at 200 ± 30 nM; on UGT1A9 (substrate propofol, mixed-type model (not selected)), 430 ± 140 nM; at UGT1A9 (substrate propofol, non-competitive model (selected, smallest AIC and SC)), 440 ± 40 nM; on UGT2B7 (substrate zidovudine, mixed-type model (not selected)), 40 ± 10 nM; at UGT2B7 (substrate zidovudine, non-competitive model (selected, smallest AIC and SC)), 50 ± 10 nM. In addition, the Inhibition type entry at UGT1A9 (setting [2]) and at UGT2B7 (setting [2]) was “non-competitive inhibition mode” in each case. For the same compound, the α on UGT1A9 (substrate propofol, mixed-type model) worked out at 1.05 ± 0.70; on UGT2B7 (substrate zidovudine, mixed-type model), 1.80 ± 0.93. The “CLint (CLmax)” value in data set [1] (formation of G1, Hill equation (CLmax)) was found to be 148.79 ± 9.36 μl/min per mg; in data set [1] (formation of G2, substrate inhibition model) it was 21.82 ± 4.35 μl/min per mg; at UGT2B4 it was 30.59 ± 3.28 μl/min per mg. For the same compound, at UGT2B4, the Vmax turned out to be 81.29 ± 2.05 pmol/min per mg. Moreover, the inhibitory effects result on CYP1A2 is on record as “negligible or weak”.
